Active and inactive are the calls of the source. The rule behind the calls is not given here.
Assays:
[1] = system: Hep 3B2; assay: Anti-proliferative activity against human Hep3B cells assessed as reduction in Vimentin protein expression level by measuring green fluorescence at 80 nM incubated for 24 hrs in presence of SGBS CM by immunofluorescence analysis
[2] = system: HepG2; assay: Anti-proliferative activity against human HepG2 cells assessed as reduced cell proliferation at 80 nM incubated for 24 hrs in presence of SGBS CM by Fluoro Fire-Blue ProViaTox assay; assay type: functional, cell-based
[3] = system: Hep 3B2; assay: Anti-proliferative activity against human Hep3B cells assessed as decrease in TNF-alpha mRNA level at 80 nM incubated for 24 hrs in presence of SGBS CM by qRT-PCR analysis; assay type: functional, cell-based
[4] = system: Hep 3B2; assay: Effect on human Hep3B cells assessed as reduction of HDAC global activity at 80 nM incubated for 24 hrs in presence of SGBS CM by FluoroFire HDAC Activity Assay Kit relative to control; assay type: functional; parameters: scale not given: the % may be the effect or the level left
Summary of the method: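 Hep3B cells treated 24 h with 80 nM drug, alone or with 30% SGBS conditioned medium. Lysates made with lysis reagent (15 min, room temperature, shaking), spun, and supernatant used. Preincubated 20 min at 37°C, then Emerald substrate added for 1 h at 37°C. Fluorescence read at Ex 490/Em 525 nm. HeLa nuclear extract as positive control, HeLa extract with trichostatin A as negative control (n = 3).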

[5] = system: Hep 3B2; assay: Anti-proliferative activity against human Hep3B cells assessed as reduction in cell viability at 80 nM incubated for 24 hrs in presence of doxorubicin by Fluoro Fire-Blue ProViaTox assay relative to control; assay type: functional, cell-based
[6] = system: Hep 3B2; assay: Downregulation of BCL2 mRNA expression in human Hep3B cells at 80 nM incubated for 24 hrs in presence of 17-AAG by qRT-PCR analysis; assay type: functional, cell-based
[7] = system: Hep 3B2; assay: Effect on human Hep3B cells assessed as reduction in HDAC2 mRNA level at 80 nM incubated for 24 hrs in presence of SGBS CM by qRT-PCR analysis; assay type: functional, cell-based
Summary of the method: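 Hep3B cells exposed to 30% conditioned medium from differentiated SGBS adipocytes, with or without 80 nM drug. HDAC1, 2 and 3 RNA given as fold change versus untreated cells or between treatments.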

[8] = system: Hep 3B2; assay: Anti-proliferative activity against human Hep3B cells assessed as increase in p27 mRNA expression at 80 nM incubated for 24 hrs in presence of SGBS CM by qRT-PCR analysis; assay type: functional, cell-based
[9] = system: Huh-7; assay: Anti-proliferative activity against human Huh-7 cells assessed as reduced cell proliferation at 80 nM incubated for 24 hrs in presence of SGBS CM by Fluoro Fire-Blue ProViaTox assay; assay type: functional, cell-based
[10] = system: Hep 3B2; assay: Downregulation of ZFP64 mRNA expression in human Hep3B cells at 80 nM incubated for 24 hrs in presence of 17-AAG by qRT-PCR analysis
[11] = system: Hep 3B2; assay: Anti-proliferative activity against human Hep3B cells assessed as increase in p21 mRNA expression at 80 nM incubated for 24 hrs in presence of SGBS CM by qRT-PCR analysis; assay type: functional, cell-based
[12] = system: HepG2; assay: Anti-proliferative activity against human HepG2 cells assessed as reduced cell proliferation at 80 nM incubated for 24 hrs by Fluoro Fire-Blue ProViaTox assay; assay type: functional, cell-based
[13] = system: Huh-7; assay: Effect on human Huh-7 cells assessed as reduction in HDAC1 mRNA level at 80 nM incubated for 24 hrs by qRT-PCR analysis; assay type: functional, cell-based
Summary of the method: (§1)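 HepG2 (EMEM) and Huh7 (DMEM) cells, both with 10% FBS, treated with 30% differentiated-SGBS conditioned medium with or without 80 nM drug. HDAC1 RNA given as fold change versus untreated cells or between treatments (n = 3).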

[14] = system: Huh-7; assay: Anti-proliferative activity against human Huh-7 cells assessed as reduced cell proliferation at 80 nM incubated for 24 hrs by Fluoro Fire-Blue ProViaTox assay; assay type: functional, cell-based
[15] = system: HepG2; assay: Effect on human HepG2 cells assessed as reduction in HDAC1 mRNA level at 80 nM incubated for 24 hrs by qRT-PCR analysis; assay type: functional, cell-based
Summary of the method: as §1

[16] = system: Hep 3B2; assay: Anti-proliferative activity against human Hep3B cells assessed as reduced cell proliferation at 80 nM incubated for 24 hrs by Fluoro Fire-Blue ProViaTox assay; assay type: functional, cell-based
[17] = system: Hep 3B2; assay: Anti-proliferative activity against human Hep3B cells assessed as reduction in cell viability at 80 nM measured after 24 hrs in presence of 17-AAG under SGBS CM treatment by Fluoro Fire-Blue ProViaTox assay relative to control
[18] = system: Hep 3B2; assay: Anti-proliferative activity against human Hep3B cells assessed as cell proliferation at incubated for 24 hrs by Fluoro Fire-Blue ProViaTox assay; assay type: functional, cell-based; conditions: dose 20-100 nM
[19] = system: Hep 3B2; assay: Anti-proliferative activity against human Hep3B cells assessed as increase in cleaved Caspase 3/7 level at 80 nM incubated for 24 hrs in presence of SGBS CM by Tetraplex-Assay Kit analysis; assay type: functional, cell-based
Summary of the method: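 Hep3B seeded at 20000 cells/well overnight, then treated with 30% differentiated SGBS conditioned medium with or without resminostat 80 nM for 24 h. Tetraplex caspase substrate buffer added during treatment for real-time cleavage read-out: Caspase 3/7 at Ex 535/Em 620 nm, Caspase 8 at Ex 490/Em 525 nm, Caspase 9 at Ex 370/Em 450 nm. Compared with controls or between treatments; n = 3.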

[20] = system: Hep 3B2; assay: Downregulation of HDAC1 expression in human Hep3B cells at 80 nM incubated for 24 hrs in presence of 17-AAG by qRT-PCR analysis; assay type: functional, cell-based
[21] = system: Hep 3B2; assay: Anti-proliferative activity against human Hep3B cells assessed as increase in BIM mRNA level at 80 nM incubated for 24 hrs by qRT-PCR analysis; assay type: functional, cell-based
[22] = system: Hep 3B2; assay: Anti-proliferative activity against human Hep3B cells assessed as reduction in cell viability at 80 nM incubated for 24 hrs in presence of SC1 by Fluoro Fire-Blue ProViaTox assay relative to control; assay type: functional, cell-based
[23] = system: Hep 3B2; assay: Anti-proliferative activity against human Hep3B cells assessed as reduction in cell viability at 80 nM measured after 24 hrs in presence of 17-AAG by Fluoro Fire-Blue ProViaTox assay; conditions: Hep 3B2, time 24.0 hrs
[24] = system: Hep 3B2; assay: Anti-proliferative activity against human Hep3B cells assessed as decrease in STAT3 mRNA level at 80 nM incubated for 24 hrs in presence of SGBS CM by qRT-PCR analysis; assay type: functional, cell-based
[25] = system: Hep 3B2; assay: Anti-proliferative activity against human Hep3B cells assessed as reduced cell proliferation at 80 nM incubated for 24 hrs in presence of SGBS CM by Fluoro Fire-Blue ProViaTox assay; assay type: functional, cell-based
[26] = system: Hep 3B2; assay: Upregulation of BIM expression in human Hep3B cells at 80 nM incubated for 24 hrs by qRT-PCR analysis; assay type: functional, cell-based
Summary of the method: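 RNA levels of BCL-2, BIM, BAX and BAD measured in Hep3B cells after 24 h with 80 nM drug. Triplicates, three independent experiments, t-test.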

For `CN(C)Cc1ccc(S(=O)(=O)n2ccc(/C=C/C(=O)NO)c2)cc1` [RESMINOSTAT], the Activity [1] was “Active”, the Activity [2] was “Active” and the Activity [3] was “Active”. The Activity [4] was 52.67%, the Activity [5] was “Active” and the Activity [6] was “Active”. The Activity [7] was “Active”, the Activity [8] was “Active” and the Activity [9] was “Active”. For the same compound, the Activity [10] was “Active”, the Activity [11] was “Active” and the Activity [12] was “Active”. The Activity [13] was “Active”, the Activity [14] was “Active” and the Activity [15] was “Active”. The Activity [16] was “Active”, the Activity [17] was 31.47% and the Activity [18] was “Dose-Dependent Effect”. For the same compound, the Activity [19] was “Active”, the Activity [20] was “Active” and the Activity [21] was “Active”. The Activity [22] was “Active”, the Activity [23] was “Active” and the Activity [24] was “Active”. The Activity [25] was “Active” and the Activity [26] was “Active”.
